Data as given in PMC6718330 (European journal of medicinal chemistry, 2019).
Entries after “also recorded” stand apart in the source; their conditions may differ.

Columns and labels:
[1] = test system: cruzain and rhodesain; experiment: Primary screen of the MMV400 at 5 µM against cruzain and rhodesain; format: biochemical, Trypanosoma cruzi; Trypanosoma brucei; conditions: primary screen at 5 µM
Outline: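 Fluorimetric screen of the library at 5 µM against recombinant cruzain and rhodesain (1 nM each). Substrate was 2.5 µM Z-FR-AMC in 0.1 M sodium acetate pH 5.5 with 0.01% Triton X-100 and 1 mM β-mercaptoethanol. Runs had no pre-incubation or 10 min enzyme–compound pre-incubation, two duplicates each. AMC release was read at 340/440 nm for 5 min at 12 s intervals; DMSO and E-64 served as controls.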

[2] = biological target: rhodesain (Trypanosoma brucei rhodesiense, UniProt Q95PM0); experiment: Rhodesain enzymatic assay; format: biochemical
[3] = test system: T.cruzi (Y strain); experiment: Trypomastigote release from T. cruzi-infected peritoneal macrophages; format: cell-based, Trypanosoma cruzi; conditions: 50 µM
[4] = biological target: T1, cruzain (Trypanosoma cruzi, UniProt P25779); experiment: Aggregation assays against cruzain; format: biochemical; conditions: for Sensitivity of inhibition to pre-incubation with BSA: BSA 2 mg/mL in Triton X-100 0.001%; for Sensitivity of inhibition to detergent (Triton X-100): absence, 0.01% and 0.1% Triton X-100, 10 min pre-incubation with cruzain
Outline: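 Recombinant cruzain (1 nM) was pre-incubated with the test compound for 10 min at room temperature, with no Triton X-100, 0.01% or 0.1% Triton X-100. Percent inhibition was compared across detergent levels. In a BSA variant, compound sat 5 min with BSA (2 mg/mL in 0.001% Triton), then 5 min with cruzain, before substrate was added, run alongside a BSA-free control. Fluorogenic Z-FR-AMC read-out was at 340/440 nm.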

[5] = biological target: T1, cruzain; experiment: Cruzain enzymatic assay; format: biochemical; conditions: for Mechanism of inhibition against cruzain: Lineweaver-Burk plots
[6] = biological target: rat cathepsin B (Rattus norvegicus, UniProt P00787); experiment: Cathepsin B inhibition assay; format: biochemical; conditions: read-out: Inhibition of cathepsin B (greatest observed)
Outline: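 Buffer: 100 mM sodium phosphate, 100 mM NaCl, 1 mM EDTA, 1 mM DTT, 0.01% CHAPS, 25°C. Test compound at 100 µM or 50 µM, with or without 5 min enzyme pre-incubation. Fluorescence at 380/440 nm for 15 min. Percent inhibition versus 2% DMSO; E64 1 µM positive control. Two independent experiments, each in triplicate.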

[7] = test system: Nitric oxide levels in macrophage culture; experiment: Nitric oxide detection; format: cell-based, mouse; conditions: culture supernatant after 11 days; 12 at 3.125 µM, IFN-γ 100 ng/mL
Outline: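 Peritoneal macrophages from thioglycolate-elicited female C57BL/6 mice (8–10 wk) were plated at 2 × 10^5/well, adhered 3 h, then rested overnight. They were infected 2 h with Y-strain T. cruzi trypomastigotes (5:1 parasite:cell), washed, then given test compound or IFN-γ at 37°C, 5% CO2. Day-11 supernatant plus Griess reagent, 10 min, A540 for nitrite. Three independent experiments in triplicate; mean ± SEM.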

[8] = test system: Peritoneal macrophages of C57BL/6 mice; experiment: LDH cytotoxicity assay in peritoneal macrophages; format: cell-based, mouse; conditions: 3.125 µM, 24 h

T1 sequence (P25779 123-467): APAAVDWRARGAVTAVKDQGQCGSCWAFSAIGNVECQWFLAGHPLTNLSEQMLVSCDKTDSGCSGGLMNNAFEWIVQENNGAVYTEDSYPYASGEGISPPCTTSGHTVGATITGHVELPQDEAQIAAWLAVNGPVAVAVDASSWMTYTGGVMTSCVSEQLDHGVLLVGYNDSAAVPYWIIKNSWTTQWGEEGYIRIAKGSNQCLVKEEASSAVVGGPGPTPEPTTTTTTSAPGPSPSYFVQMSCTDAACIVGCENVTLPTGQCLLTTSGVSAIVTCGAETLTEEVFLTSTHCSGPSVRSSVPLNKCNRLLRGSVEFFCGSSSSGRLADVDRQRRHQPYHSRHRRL
Chain of rat cathepsin B (P00787 80-339): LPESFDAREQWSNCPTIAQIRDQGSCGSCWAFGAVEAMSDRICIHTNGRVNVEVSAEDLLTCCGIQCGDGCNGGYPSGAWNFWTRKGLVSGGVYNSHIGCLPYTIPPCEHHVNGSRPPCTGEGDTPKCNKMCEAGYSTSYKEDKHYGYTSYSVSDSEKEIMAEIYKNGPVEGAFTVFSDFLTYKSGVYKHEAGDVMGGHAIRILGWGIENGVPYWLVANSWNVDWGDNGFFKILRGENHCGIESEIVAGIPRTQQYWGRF

Row | Molecule | Over 50% cruzain and rhodesain inhibition? [1] | Sensitivity of inhibition to pre-incubation with BSA [4] | further results
1 | CCOc1ccc(/C=C/c2nc(=O)c3ccccc3o2)cc1 [Compound 1] | yes | – | –
2 | Cn1c(=O)n(C)c2cc(CNCCNc3ccnc4cc(Cl)ccc34)ccc21 [Compound 2] | yes | not sensitive to detergent nor BSA incubation | Ki [2]: 1.4 µM; Mechanism of inhibition versus rhodesain ([2]; Lineweaver-Burk plots): mixed mechanism; also recorded: mixed-type inhibitor; Trypanocidal activity in initial screen [3]: trypanocidal activity
3 | Cc1cc(Nc2ccc(C)c(Cl)c2)n2nc(C(F)(F)F)nc2n1 [Compound 3] | no | – | –
4 | Cc1nc2ccccc2c(O)c1CC=C(Cl)Cl [Compound 4] | yes | – | –
5 | c1ccc(-c2ccc(-c3nc4ccccc4[nH]3)cc2)cc1 [Compound 5] | yes | sensitive to pre-incubation with bovine serum albumin | Fluorescence in the assays (signal interference) [4]: displayed fluorescence in the assays; Sensitivity of inhibition to detergent (Triton X-100) [4]: highly sensitive to Triton
6 | CCOc1cccc(C(=O)Nc2ccc(-c3nc4ccccc4[nH]3)cc2)c1 [Compound 6] | yes | sensitive to pre-incubation with bovine serum albumin | Fluorescence in the assays (signal interference) [4]: displayed fluorescence in the assays; Sensitivity of inhibition to detergent (Triton X-100) [4]: highly sensitive to Triton; Hill slope of dose-response curve ([5]; cruzain dose-response curve): 3.9
7 | c1ccc(CNc2nc(Nc3ccccc3)nc3ccccc23)cc1 [Compound 7] | yes | not sensitive to detergent nor BSA incubation | inhibition at 100 µM [6]: 29%; Trypanocidal activity in initial screen [3]: trypanocidal activity; Detergent sensitivity of inhibition at 50 µM ([4]; 50 µM compound): some detergent-sensitivity; Mechanism of inhibition against cruzain [5]: competitive inhibition
8 | COCCNCC(O)Cn1c2ccc(Cl)cc2c2cc(Cl)ccc21 (stereo not shown) [Compound 8] | no | sensitive to pre-incubation with bovine serum albumin | Sensitivity of inhibition to detergent (Triton X-100) [4]: highly sensitive to Triton
9 | CCOC(=O)c1c(C)n(-c2ccccc2)c2ccc(OC(=O)c3cc(OC)c(OC)c(OC)c3)cc12 [Compound 9] | yes | – | –
10 | CC(=O)c1ccc(NC(=O)CSc2nc(-c3ccccc3Cl)ns2)cc1 [Compound 10] | yes | – | –
11 | Cc1ccc(C(=O)c2oc3ccc4c(C)cc(=O)oc4c3c2C)cc1 [Compound 11] | yes | – | –
12 | Cl.Cl.Clc1cc(Br)ccc1-c1ccc(CNCC2CCNCC2)o1 [Compound 12, 1-[5-(4-Bromo-2-chlorophenyl)-2-furyl]-N-(4-piperidinylmethyl)methanamine dihydrochloride] | no | not sensitive to detergent nor BSA incubation | Trypanocidal activity in initial screen [3]: trypanocidal activity; Nitric oxide production [7]: independent of NO release; Cytotoxicity against macrophages (LDH levels) [8]: low toxicity against murine macrophages; also recorded: did not exhibit cytotoxic activity; Mechanism of inhibition against cruzain [5]: competitive inhibition
13 | COc1ccc2sc(N(Cc3cccnc3)C(=O)c3ccc(C#N)cc3)nc2c1 [Compound 13] | yes | – | –
14 | FC(F)(F)c1cccc(CNC2CCN(CCc3ccccc3)CC2)c1 [Compound 14] | yes | – | –
15 | COCCNC(=O)c1ccc(OC2CCN(Cc3ccc(F)c(F)c3)CC2)c(Cl)c1 [Compound 15] | yes | – | Trypanocidal activity in initial screen [3]: trypanocidal activity
16 | IFN-γ: Interferon gamma (100 ng/mL, Sigma) used to stimulate macrophages as comparison treatment (protein, UniProt P01579 24-161, looked up) Interferon gamma: QDPYVKEAENLKKYFNAGHSDVADNGTLFLGILKNWKEESDRKIMQSQIVSFYFKLFKNFKDDQSIQKSVETIKEDMNVKFFNSNKKKRDDFEKLTNYSVTDLNVQRKAIHELIQVMAELSPAAKTGKRKRSQMLFRG | – | – | Nitric oxide production [7]: increased
